# Measured values taken from ChEMBL document CHEMBL1777756, “Discovery of Novel Benzo[a]phenoxazine SSJ-183 as a Drug Candidate for Malaria” (ACS Med Chem Lett, 2010).
# pIC50: −log10 of the molar value. Calls of active or inactive are those of the source. The calls are words filed in the database; no cut-off is given here.
# How the values were obtained:
# [1] = Toxicity in rat at 1000 mg/kg by micronucleus test; format: organism-based; design: dose 1000 mg/kg; conditions: in vivo
# Procedure, shortened: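 In vivo micronucleus test in rats dosed at 1000 mg/kg × 2.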
# [2] = tested on: Trypanosoma cruzi; test: Antiparasitic activity against Trypanosoma cruzi; format: functional, organism-based
# [3] = tested on: Leishmania donovani; test: Selectivity ratio of IC50 for Plasmodium falciparum K1 to IC50 for Leishmania donovani; format: functional
# [4] = tested on: Plasmodium berghei; test: Antimalarial activity against Plasmodium berghei NK-65 infected in ICR mouse assessed as inhibition of parasitemia at 100 mg/kg, po administered as single dose on day 1 measured on day 4; format: functional
# Procedure, shortened: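 Compound was formulated at 100 mg/kg in 5% glucose/10% ethanol or in 7% Tween 80/3% ethanol. The suspension was given as a single oral dose on day 1 to female ICR mice infected with P. berghei NK-65. Parasitemia was determined on day 4 after infection. Treated-group mean is expressed as percent difference from the control-group mean.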
# [5] = tested on: Leishmania donovani; test: Antiparasitic activity against Leishmania donovani; format: functional, organism-based
# [6] = Toxicity in S9 fraction at 1000 uM by chromosomal aberration test; format: subcellular; conditions: s9, 1000 µM
# Procedure, shortened: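 Chromosome aberration test at 1000 μM, run both without and with S9 metabolic activation.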
# [7] = tested on: Plasmodium berghei; test: Antimalarial activity against Plasmodium berghei str. ANKA infected in mouse assessed as cure rate at 100 mg/kg, po administered as three daily dose; format: functional, organism-based; design: dose 100 mg/kg
# Procedure, shortened: (§1)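 Oral dosing once a day for three consecutive days to female NMRI mice infected with P. berghei GFP ANKA strain. n = 3 mice per dose, data from 2–3 independent experiments. Parasitemia inhibition read on day 4 postinfection. Mean survival days and the percentage of cured animals were recorded.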
# [8] = tested on: Plasmodium berghei; test: Antimalarial activity against Plasmodium berghei ANKA expressing green fluorescent protein infected in NMRI mouse assessed as growth inhibition at 10 mg/kg, po qd administered for 3 consecutive days measured on day 4 post parasitic infection; format: functional; conditions: 96 h, read-out: GI; procedure, shortened: as §1
# [9] = tested on: Plasmodium berghei; test: Antimalarial activity against Plasmodium berghei ANKA expressing green fluorescent protein infected in NMRI mouse assessed as growth inhibition at 100 mg/kg, po qd administered for 3 consecutive days measured on day 4 post parasitic infection; format: functional; conditions: 96 h, read-out: GI; procedure, shortened: as §1
# [10] = tested on: Plasmodium berghei; test: Antimalarial activity against Plasmodium berghei ANKA expressing green fluorescent protein infected in NMRI mouse assessed as survival days at 30 mg/kg, po qd administered for 3 consecutive days; format: functional
# Procedure, shortened: (§2)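 Female NMRI mice infected with GFP-expressing P. berghei ANKA were dosed orally once daily for three consecutive days, 3 mice per dose level, in 2 to 3 independent experiments. Parasitemia was read on day 4 post-infection, and mean survival days were recorded along with the percentage of cured animals.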
# [11] = tested on: Plasmodium berghei; test: Antimalarial activity against Plasmodium berghei ANKA infected in NMRI mouse at 100 mg/kg, po administered as single dose; format: functional
# Procedure, shortened: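 Female NMRI mice infected with P. berghei ANKA strain were given a single oral dose of 100 mg/kg. Three independent experiments were run with n = 3 mice per experiment. Inhibition of parasitemia and mean survival days are averaged across the experiments.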
# [12] = tested on: Mus musculus; test: Biodistribution in mouse eyes at 100 mg/kg, po administered as single dose; format: ADME, organism-based, Eye; design: dose 100 mg/kg, route oral; conditions: in vivo
# Procedure, shortened: (§3)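 Mice received a single oral dose of 100 mg/kg. Urine, eyes and organs were then checked by eye for the purple/blue colour of the compound formulation.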
# [13] = tested on: Plasmodium berghei; test: Antimalarial activity against Plasmodium berghei ANKA expressing green fluorescent protein infected in NMRI mouse assessed as survival days at 100 mg/kg, po qd administered for 3 consecutive days; format: functional; procedure, shortened: as §2
# [14] = Oral bioavailability in Sprague-Dawley rat; format: ADME, organism-based; conditions: in vivo
# Procedure, shortened: (§4)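 Male Sprague–Dawley rats received 2.8 mg/kg intravenously or 21.5 mg/kg orally, and the plasma concentration–time profile was followed. Oral bioavailability and terminal half-life after iv dosing were derived.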
# [15] = tested on: Plasmodium berghei; test: Antimalarial activity against Plasmodium berghei ANKA expressing green fluorescent protein infected in NMRI mouse assessed as cure rate at 30 mg/kg, po qd administered for 3 consecutive days; format: functional; procedure, shortened: as §1
# [16] = tested on: L6; test: Cytotoxicity against rat L6 cells; format: cell-based
# Procedure, shortened: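 Cytotoxicity was tested against L-6 rat myoblasts, with IC50 determined. Values are the mean of two independent assays.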
# [17] = Selectivity ratio of IC50 for Plasmodium falciparum K1 to IC50 for Trypanosoma brucei rhodesiense; format: functional
# [18] = tested on: Trypanosoma brucei rhodesiense; test: Antiparasitic activity against Trypanosoma brucei rhodesiense; format: functional, organism-based
# [19] = tested on: Mus musculus; test: Toxicity in NMRI mouse infected with Plasmodium berghei ANKA expressing green fluorescent protein assessed as lethality at 2000 mg/kg, po qd administered for 3 consecutive days; format: organism-based; design: dose 2000 mg/kg, route oral; conditions: in vivo
# [20] = tested on: Plasmodium berghei; test: Antimalarial activity against Plasmodium berghei ANKA expressing green fluorescent protein infected in NMRI mouse assessed as cure rate at 100 mg/kg, po qd administered for 3 consecutive days; format: functional; procedure, shortened: as §1
# [21] = tested on: Trypanosoma cruzi; test: Selectivity ratio of IC50 for Plasmodium falciparum K1 to IC50 for Trypanosoma cruzi; format: functional
# [22] = tested on: Blood; test: Cytotoxicity in G6PD-deficient human blood assessed as hemolysis; format: tissue-based
# [23] = tested on: Plasmodium falciparum; test: Antimalarial activity against chloroquine and pyrimethamine resistant Plasmodium falciparum K1; format: functional, organism-based
# Procedure, shortened: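 IC50 was determined in vitro against the chloroquine- and pyrimethamine-resistant P. falciparum K1 strain. Values are the mean of two independent assays.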
# [24] = molecular target: T1, Adenosine receptor A3 (Homo sapiens) (UniProt P0DMS8); test: Inhibition of human recombinant A3 receptor at 1 uM
# T1 sequence (whole entry): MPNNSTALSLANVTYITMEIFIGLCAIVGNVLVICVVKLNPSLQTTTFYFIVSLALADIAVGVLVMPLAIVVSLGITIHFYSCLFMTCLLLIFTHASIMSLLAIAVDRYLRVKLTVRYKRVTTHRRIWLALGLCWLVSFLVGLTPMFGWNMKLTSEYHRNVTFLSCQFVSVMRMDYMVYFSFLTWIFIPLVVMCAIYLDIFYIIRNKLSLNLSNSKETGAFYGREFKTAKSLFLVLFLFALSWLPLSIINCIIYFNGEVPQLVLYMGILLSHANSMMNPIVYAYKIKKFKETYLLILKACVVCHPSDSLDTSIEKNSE
# Procedure, shortened: (§5)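 Binding assays were run against a panel of 80 receptors at 1 μM compound. Percent inhibition was read for human recombinant receptors.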
# [25] = tested on: Plasmodium berghei; test: Antimalarial activity against Plasmodium berghei ANKA expressing green fluorescent protein infected in NMRI mouse assessed as survival days at 10 mg/kg, po qd administered for 3 consecutive days; format: functional; procedure, shortened: as §2
# [26] = Biodistribution in mouse urine at 100 mg/kg, po administered as single dose; format: ADME, organism-based; design: dose 100 mg/kg, route oral; conditions: in vivo; procedure, shortened: as §3
# [27] = Selectivity index, ratio of IC50 for rat L6 cells to IC50 for Plasmodium falciparum K1; format: toxicity, cell-based; conditions: read-out: Ratio IC50
# Procedure, shortened: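 Selectivity index is IC50 against L-6 cells divided by IC50 against chloroquine/pyrimethamine-resistant P. falciparum K1. Each IC50 is the mean of two independent assays.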
# [28] = molecular target: D(3) dopamine receptor (Homo sapiens) (UniProt P35462); test: Inhibition of human recombinant D3 receptor at 1 uM; procedure, shortened: as §5
# [29] = Toxicity in S9 fraction at 2 uM by micronucleus test; format: subcellular; conditions: s9, 2 µM
# Procedure, shortened: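 In vitro micronucleus test at 2.0 μM, run both without and with S9.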
# [30] = Terminal-half life in iv dosed Sprague-Dawley rat; format: ADME, organism-based; conditions: in vivo, read-out: beta t1/2 (converted); procedure, shortened: as §4
# [31] = tested on: Plasmodium berghei; test: Antimalarial activity against Plasmodium berghei NK-65 infected in ICR mouse assessed as survival days at 100 mg/kg, po administered as single dose (reference value: 6 days); format: functional
# Procedure, shortened: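 Female ICR mice infected with P. berghei NK-65 received a single oral dose of 100 mg/kg on day 1. The compound was given as a suspension in 5% glucose/10% ethanol or in 7% Tween 80/3% ethanol. Parasitemia was read on day 4 as percent reduction relative to untreated controls, and mean survival days were recorded.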
# [32] = tested on: Plasmodium berghei; test: Antimalarial activity against Plasmodium berghei ANKA infected in NMRI mouse assessed as survival days at 100 mg/kg, po administered as single dose; format: functional
# Procedure, shortened: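 Female NMRI mice infected with P. berghei ANKA received a single oral dose of 100 mg/kg. Three independent experiments were run with 3 mice each. Mean survival days were averaged across the experiments.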
# [33] = tested on: Plasmodium berghei; test: Antimalarial activity against Plasmodium berghei ANKA expressing green fluorescent protein infected in NMRI mouse assessed as growth inhibition at 30 mg/kg, po qd administered for 3 consecutive days measured on day 4 post parasitic infection; format: functional; conditions: 96 h, read-out: GI; procedure, shortened: as §1
# [34] = tested on: Mus musculus; test: Phototoxicity against mouse at 300 mg/kg, po; format: organism-based; design: dose 300 mg/kg, route oral; conditions: in vivo
# Procedure, shortened: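 Mice dosed orally at 300 mg/kg were assessed for phototoxicity.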
# Sequence of D(3) dopamine receptor (Homo sapiens) (P35462 whole entry): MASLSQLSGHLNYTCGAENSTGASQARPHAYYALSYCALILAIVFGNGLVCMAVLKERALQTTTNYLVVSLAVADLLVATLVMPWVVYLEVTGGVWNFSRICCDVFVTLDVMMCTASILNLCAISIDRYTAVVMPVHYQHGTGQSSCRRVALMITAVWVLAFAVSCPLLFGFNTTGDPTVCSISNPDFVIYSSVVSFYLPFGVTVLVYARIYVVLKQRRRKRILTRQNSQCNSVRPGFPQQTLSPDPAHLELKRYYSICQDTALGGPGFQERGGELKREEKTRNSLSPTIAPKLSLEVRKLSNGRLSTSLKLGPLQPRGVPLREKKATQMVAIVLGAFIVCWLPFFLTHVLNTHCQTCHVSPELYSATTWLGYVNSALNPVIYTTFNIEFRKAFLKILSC
compound,measurement,setting,value
CCN(CC)c1ccc2nc3c4ccccc4/c(=N\c4ccncc4)cc-3oc2c1,Activity,[1],Non-toxic
same,pIC50,[2],4.95
same,Ratio IC50,[3],> 1000
same,inhibition in vivo at 100 mg/kg,[4],> 99.9%
same,pIC50,[5],5.19
same,Activity,[6],Non-toxic
same,Activity,[7],Active
same,inhibition in vivo at 10 mg/kg,[8],26%
same,inhibition in vivo at 100 mg/kg,[9],> 99.9%
same,MSD,[10],27.2 days
same,inhibition in vivo at 100 mg/kg,[11],99%
same,Drug uptake,[12],Not Active
same,MSD,[13],>30 days
same,bioavailability,[14],30%
same,Activity,[15],78%
same,pIC50,[16],4.25
same,Ratio IC50,[17],> 1000
same,pIC50,[18],4.44
same,Activity,[19],Non-toxic
same,Activity,[20],100%
same,Ratio IC50,[21],> 1000
same,Activity,[22],Non-toxic
same,pIC50,[23],8.12
same,inhibition,[24],80%
same,MSD,[25],4 days
same,Drug uptake,[26],Not Active
same,selectivity ratio,[27],7330
same,inhibition,[28],80%
same,Activity,[29],Non-toxic
same,half-life,[30],330 min
same,MSD,[31],14.6 days
same,MSD,[32],16 days
same,inhibition in vivo at 30 mg/kg,[33],99%
same,Activity,[34],Non-toxic
